Experimental data taken from ChEMBL document CHEMBL1135498, “Pyrazole urea-based inhibitors of p38 MAP kinase: from lead compound to clinical candidate” (J Med Chem, 2002).
Each block holds one compound with its values, some of them ahead of it. Active and inactive are the calls of the source. The calls are words filed in the database; no cut-off is given here.

Legend:
Mus musculus [1] = assay: In vivo inhibition of LPS-stimulated TNF-alpha in mouse at 100 mg/kg peroral dose; assay type: functional; conditions: route oral
In short: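 Female Balb/c mice (~20 g) dosed orally in cremophor ~30 min before iv LPS (E. coli 0111:B4, 1.0 μg/mouse) plus D-gal (50 mg/kg) in pyrogen-free saline. Blood taken by cardiac puncture 1 h after challenge; serum TNF-α by ELISA in duplicate; serum compound levels by HPLC.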

[2] = Plasma level of compound was measured after 90 min post dose in mouse.; assay type: ADME, organism-based; conditions: read-out: Plasma level
In short: (§1)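 Female Balb/c mice (~20 g) received compound or vehicle orally in cremophor about 30 min before an i.v. challenge of E. coli 0111:B4 LPS (1.0 μg/mouse) plus D-gal (50 mg/kg) in pyrogen-free saline. One hour after challenge, the mice were bled by cardiac puncture. Serum TNF-α was measured by ELISA in duplicate, and compound levels by HPLC.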

Mus musculus [3] = assay: In vivo inhibition of LPS-stimulated TNF-alpha in mouse at 100 mg/kg peroral dose; NS = Not significant.; assay type: functional, organism-based; design: dose 100 mg/kg; in short: as §1
[4] = Plasma level of compound was measured after 90 min post dose in mouse; assay type: ADME, organism-based; conditions: read-out: Plasma level; in short: as §1
MAP kinase p38 = MAP kinase p38 (Homo sapiens, UniProt O15264+Q15759+Q16539+P53778); assay: Binding affinity against human Mitogen-activated protein kinase p38; assay type: protein assay
In short: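 Inhibitor at two concentrations (typically 1 and 0.1 μM, verified by HPLC); 60 min room temperature; excitation 332 nm, emission 420 nm. Duplicates; all points fit to equilibrium binding equation for Kd.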

[5] = Bioavailability was measured after oral dosing at 10 mg/kg in female BALB/c mice(100% PEG400); assay type: ADME, organism-based; conditions: mouse, in vivo, read-out: Bioavailabiility
[6] = Bioavailability was measured after oral dosing at 10 mg/kg in male cynomolgus monkey (100% PEG400); assay type: ADME, organism-based, Macaca fascicularis; conditions: in vivo, read-out: Bioavailabiility
[7] = Half life was measured after intravenous dosing at 1 mg/kg in female BALB/c mice(70% PEG400); assay type: ADME, organism-based; design: dose 1 mg/kg, route intravenous; conditions: mouse, in vivo
[8] = Vss was measured after intravenous dosing at 1 mg/kg in female BALB/c mice(70% PEG400); assay type: ADME, organism-based; design: dose 1 mg/kg, route intravenous; conditions: mouse, in vivo, read-out: Vss
[9] = Vss was measured after intravenous dosing at 1 mg/kg in male cynomolgus monkey (70% PEG400); assay type: ADME, organism-based, Macaca fascicularis; design: dose 1 mg/kg, route intravenous; conditions: in vivo, read-out: Vss
[10] = Maximum plasma conc. was measured after oral dosing at 10 mg/kg in female BALB/c mice(100% PEG400); assay type: ADME, organism-based; design: dose 10 mg/kg, route oral; conditions: mouse
[11] = Half-life was measured after intravenous dosing at 1 mg/kg in male cynomolgus monkey (70% PEG400); assay type: ADME, organism-based, Macaca fascicularis; design: dose 1 mg/kg, route intravenous; conditions: in vivo
[12] = Maximum conc. (Cmax) was measured after oral dosing at 10 mg/kg in male cynomolgus monkey (100% PEG400); assay type: ADME, organism-based, Macaca fascicularis; design: dose 10 mg/kg, route oral; conditions: in vivo
[13] = Maximum time (Tmax) was measured after oral dosing at 10 mg/kg in female BALB/c mice(100% PEG400); assay type: ADME, organism-based; design: dose 10 mg/kg, route oral; conditions: mouse, in vivo
[14] = Maximum time (Tmax) was measured after oral dosing at 10 mg/kg in male cynomolgus monkey (100% PEG400); assay type: ADME, organism-based, Macaca fascicularis; design: dose 10 mg/kg, route oral; conditions: in vivo
[15] = Plasma clearance (CL) was measured after intravenous dosing at 1 mg/kg in female BALB/c mice(70% PEG400); assay type: ADME, organism-based; design: dose 1 mg/kg, route intravenous; conditions: mouse
[16] = Plasma clearance was measured after intravenous dosing at 1 mg/kg in male cynomolgus monkey (70% PEG400); assay type: ADME, organism-based, Macaca fascicularis; design: dose 1 mg/kg, route intravenous
[17] = molecular target: Receptor tyrosine-protein kinase erbB-2 (Homo sapiens, UniProt P04626); assay: Selectivity against HER2 kinase
[18] = Selectivity against Protein kinase C alpha, Protein kinase C beta, Protein kinase C gamma
[19] = molecular target: cAMP-dependent protein kinase (PKA) (Homo sapiens, UniProt P22694+P17612+P22612); assay: Selectivity against Protein kinase A (PKA); assay type: protein assay

Chain of Receptor tyrosine-protein kinase erbB-2 (P04626 whole entry): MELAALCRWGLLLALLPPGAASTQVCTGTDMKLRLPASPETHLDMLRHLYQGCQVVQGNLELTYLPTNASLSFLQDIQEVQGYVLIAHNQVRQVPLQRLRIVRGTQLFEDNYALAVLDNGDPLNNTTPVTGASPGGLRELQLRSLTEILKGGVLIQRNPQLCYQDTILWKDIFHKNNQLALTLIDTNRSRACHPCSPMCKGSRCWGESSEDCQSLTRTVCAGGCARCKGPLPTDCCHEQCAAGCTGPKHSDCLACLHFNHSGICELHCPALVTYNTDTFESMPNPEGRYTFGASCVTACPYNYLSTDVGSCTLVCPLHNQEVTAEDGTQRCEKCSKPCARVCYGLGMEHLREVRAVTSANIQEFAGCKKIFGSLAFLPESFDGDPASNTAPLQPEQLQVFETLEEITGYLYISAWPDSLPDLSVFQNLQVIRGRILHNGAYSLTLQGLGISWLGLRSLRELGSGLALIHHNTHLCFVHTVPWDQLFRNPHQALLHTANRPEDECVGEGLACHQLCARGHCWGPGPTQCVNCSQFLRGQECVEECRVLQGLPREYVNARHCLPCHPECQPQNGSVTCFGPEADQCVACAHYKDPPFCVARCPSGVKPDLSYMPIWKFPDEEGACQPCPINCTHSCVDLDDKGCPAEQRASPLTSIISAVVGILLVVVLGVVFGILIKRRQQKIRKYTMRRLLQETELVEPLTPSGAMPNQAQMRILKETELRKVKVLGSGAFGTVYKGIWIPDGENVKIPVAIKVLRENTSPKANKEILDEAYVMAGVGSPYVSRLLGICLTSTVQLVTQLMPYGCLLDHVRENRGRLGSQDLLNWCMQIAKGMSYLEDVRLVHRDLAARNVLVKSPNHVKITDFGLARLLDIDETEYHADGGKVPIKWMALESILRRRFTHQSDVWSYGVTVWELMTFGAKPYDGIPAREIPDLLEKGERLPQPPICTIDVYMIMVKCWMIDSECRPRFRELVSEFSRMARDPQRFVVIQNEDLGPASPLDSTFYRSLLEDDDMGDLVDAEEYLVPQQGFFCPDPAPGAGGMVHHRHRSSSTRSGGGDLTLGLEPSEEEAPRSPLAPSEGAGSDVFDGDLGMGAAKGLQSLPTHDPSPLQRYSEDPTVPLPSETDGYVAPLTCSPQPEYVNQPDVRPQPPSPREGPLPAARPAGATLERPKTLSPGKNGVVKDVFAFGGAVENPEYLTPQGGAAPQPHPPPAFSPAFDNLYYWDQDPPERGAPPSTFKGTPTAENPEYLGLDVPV

Structure (SMILES): Cc1ccc(-n2nc(C(C)(C)C)cc2NC(=O)Nc2ccccc2F)cc1
inhibition in vivo at 100 mg/kg (Mus musculus [1]): 90%
concentration at 1.5 h [2]: 51000 ng/mL

Structure (SMILES): Cc1ccc(-n2nc(C(C)(C)C)cc2NC(=O)Nc2ccccc2)cc1
inhibition in vivo at 100 mg/kg (Mus musculus [1]): 67%
concentration at 1.5 h [4]: 11000 ng/mL

Now from value to compound, other results behind:

concentration at 1.5 h [2]: 100 ng/mL
Structure (SMILES): CC(C)(C)c1cc(NC(=O)Nc2ccccc2)n(-c2ccccc2)n1
NS (Mus musculus [3]): inactive

Kd (MAP kinase p38): 0.001 µM
Structure (SMILES): Cc1ccc(-n2nc(C(C)(C)C)cc2NC(=O)Nc2cccc3ccccc23)cc1

bioavailability [5]: 23%
bioavailability [6]: 80%
half-life [7]: 2.6 h
Vd [8]: 0.07 L/kg
Vd [9]: 1.9 L/kg
Cmax [10]: 27000 ng/mL
half-life [11]: 1.6 h
Cmax [12]: 1700 ng/mL
Tmax [13]: 1 h
Tmax [14]: 3 h
clearance [15]: 0.33 mL/min/kg
clearance [16]: 14.4 mL/min/kg
IC50 [17]: > 20 µM
IC50 [18]: > 20 µM
IC50 [19]: > 20 µM
Structure (SMILES): Cc1ccc(-n2nc(C(C)(C)C)cc2NC(=O)Nc2ccc(OCCN3CCOCC3)c3ccccc23)cc1 [DORAMAPIMOD]
